Screening data (PubChem BioAssay)
PfG6PD inh = PfG6PD (Plasmodium falciparum) enzyme inhibition. PfGluPho enzyme, NADPH resazurin-diaphorase fluorescence. inhibition, % at 20 µM. 350,000 compounds, 0.78% hits. AID 504690;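 active = inhibition reaching at least a set limit at 20 µM in the primary screen, cut at about 59% in these data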
Neddyl block = inhibitors of human cullin neddylation; P61081+Q13564; TR-FRET cullin neddylation, biochemical; inhibition, % at 25 µM; 360,000 compounds, 0.58% hits; in the data active = inhibition above about 36%
PfM18AAP inh = PfM18AAP enzyme inhibition | recombinant PfM18AAP, H-Glu-NHMec fluorogenic cleavage | inhibition, % at 7.35 µM | 290,000 compounds, 1.2% hits;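 active = inhibition above the campaign mean inhibition over all tested compounds plus 3 SD, cut at about 28% in these data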
HKDC1 inhibitor = HKDC1 (human) hexokinase inhibition | inhibition, % at 20 µM | 340,000 compounds, 0.16% hits | Q2TB90 | recombinant HKDC1, G6PDH/diaphorase resazurin coupled fluorescence;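 active = inhibition above about 35% when tested at 20 µM, limit read from the data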
Target sequence (Q2TB90 whole entry, looked up): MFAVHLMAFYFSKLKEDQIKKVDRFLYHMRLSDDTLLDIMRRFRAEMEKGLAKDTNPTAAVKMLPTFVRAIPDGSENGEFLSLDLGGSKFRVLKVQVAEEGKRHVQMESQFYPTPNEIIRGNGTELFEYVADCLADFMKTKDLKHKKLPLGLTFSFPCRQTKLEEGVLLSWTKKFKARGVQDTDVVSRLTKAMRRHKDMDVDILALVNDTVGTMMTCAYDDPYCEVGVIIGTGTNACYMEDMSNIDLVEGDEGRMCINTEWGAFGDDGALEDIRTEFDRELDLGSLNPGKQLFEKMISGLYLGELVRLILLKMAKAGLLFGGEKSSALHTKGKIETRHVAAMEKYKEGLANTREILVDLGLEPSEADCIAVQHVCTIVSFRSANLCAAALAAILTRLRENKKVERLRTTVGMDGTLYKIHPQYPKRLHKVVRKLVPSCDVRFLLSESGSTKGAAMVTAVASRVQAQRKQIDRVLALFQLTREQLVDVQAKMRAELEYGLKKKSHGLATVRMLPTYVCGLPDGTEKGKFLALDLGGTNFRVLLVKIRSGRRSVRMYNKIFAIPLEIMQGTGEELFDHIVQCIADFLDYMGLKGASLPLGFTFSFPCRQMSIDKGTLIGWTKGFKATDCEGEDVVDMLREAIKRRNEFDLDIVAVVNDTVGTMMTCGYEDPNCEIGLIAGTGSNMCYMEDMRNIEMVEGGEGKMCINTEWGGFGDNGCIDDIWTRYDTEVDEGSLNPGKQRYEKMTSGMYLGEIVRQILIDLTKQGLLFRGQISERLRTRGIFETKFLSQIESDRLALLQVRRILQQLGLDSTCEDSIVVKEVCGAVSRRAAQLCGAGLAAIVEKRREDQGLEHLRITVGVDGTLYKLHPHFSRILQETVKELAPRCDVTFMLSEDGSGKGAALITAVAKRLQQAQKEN
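Assay system: in-house recombinant HK5 (HKDC1) enzyme. Input: HKDC1 at 5 µg/mL. Medium: Tris pH 8.0 buffer with MgCl2, Tween-20, BSA, BME. Dosing: single 20 µM dose. Schedule: 90 min reaction incubation at room temperature, dark. Signal: resazurin-to-resorufin fluorescence via G6PDH and diaphorase coupling, 525/613 nm. Controls: DMSO-enzyme wells negative, buffer-substituted wells positive.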
PfGluPho conf = PfG6PD inhibition, single-dose confirmed; 2,400 compounds, 34% hits; inhibition, % at 20 µM; recombinant PfGluPho, NADPH-diaphorase-resazurin fluorescence; shares compounds with PfG6PD inh;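 active = inhibition of at least 50% at 20 µM in any single replicate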
Diaph ctr 10uM = inhibits diaphorase or oxidizes, flagging false PfG6PD hits; shares compounds with PfG6PD inh; diaphorase-coupled resazurin reduction, fluorescence, NADPH 10 uM; inhibition, % at 20 µM; 820 compounds, 39% hits;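 active = average inhibition reaching 50% or more with the compound at 20 µM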;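 note: resorufin red fluorescence formed as diaphorase reduces resazurin using NADPH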
Diaphorase 30uM = counter-screen for P. falciparum G6PD inhibitors: diaphorase inhibitors, oxidizers | Diaphorase/resazurin coupled assay, resorufin fluorescence, 30 uM NADPH | inhibition, % at 20 µM | shares compounds with PfG6PD inh | AID 504863 | 820 compounds, 29% hits;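 active = inhibition averaging 50% or more, tested at 20 µM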
Large screens that a line does not name were inactive (follow-up assays come after a bar, where shown). A selection: hits, their analogues and other compounds. The true share with any hit is near 2.2%.

CN(C(=S)Nc1cccnc1)c1ccc(O)cc1	PfG6PD inh 67 | PfGluPho conf inactive
CN1/C(=C/C=N/n2cnnc2)C(C)(C)c2ccccc21	none
CCCCN(Cc1nc2ccccc2c(=O)[nH]1)C(=O)COc1ccc(F)cc1Cl	none (no result: PfM18AAP inh)
CCCOC(=O)c1c(NC(=O)C2CCCO2)sc(C(=O)OC)c1C (stereo not given)	PfG6PD inh 59, PfM18AAP inh 39 | PfGluPho conf inactive
CCN1CCN(C(CNS(=O)(=O)c2ccc(F)cc2)c2cccnc2)CC1 (stereo not given)	none
CC1CCCC(C)N1C(=O)COC(=O)CNC(=O)c1sc2ccccc2c1Cl (stereo not given)	none (no result: PfM18AAP inh)
CCn1c2ccccc2c2nnc(SCc3ccccc3)nc21	none
O=C1c2ccccc2-c2onc3ccc(NCc4ccco4)c1c23	PfG6PD inh 74 | PfGluPho conf inactive
COc1ccc(Cl)cc1NC(=O)CN(C)C(=O)CN1C(=O)NC2(CCCC2)C1=O	none (no result: PfM18AAP inh)
O=C1C=CC(=O)N1c1ccc(-c2nc3ccccc3o2)cc1	PfG6PD inh 108 (no result: PfM18AAP inh, HKDC1 inhibitor) | PfGluPho conf 77 | Diaph ctr 10uM inactive | Diaphorase 30uM inactive
C/C(=N\Nc1nc2c(s1)CCCC2)c1ccc(Cl)cc1	PfG6PD inh 66 | PfGluPho conf inactive
O=C(/C=C\c1ccc(-c2ccccc2)o1)c1ccccc1	PfG6PD inh 74 | PfGluPho conf inactive
C#CCNC(=O)/C=C/c1ccc(OC)cc1	none
NC(=O)COc1ccc(/C=N\NC(=O)c2ccc(-c3ccccc3)cc2)cc1	none (not shown: Neddyl block)
Cc1ccc(S(=O)(=O)Nc2ccccc2NS(=O)(=O)c2ccc(C)cc2)cc1	none (no result: PfG6PD inh, PfM18AAP inh, HKDC1 inhibitor)
CCCOc1ccc2oc(=O)c3c(c2c1)CCCN3C(=O)CN1CCc2ccccc2C1	PfG6PD inh 60 | PfGluPho conf inactive
O=[N+]([O-])c1ccc(Nc2ccccc2O)c([N+](=O)[O-])c1	PfG6PD inh 66 (no result: PfM18AAP inh, HKDC1 inhibitor) | PfGluPho conf inactive
O=[N+]([O-])c1ccc(O)c2ncccc12	PfG6PD inh 62.5 | PfGluPho conf inactive
COc1ccc2c(c1)sc1nc(-c3ccccc3)cn12	PfG6PD inh 98 | PfGluPho conf inactive
O=C(c1ccc(Sc2ccccc2)c([N+](=O)[O-])c1)N1CCOCC1	none
CCCc1nnc(NC(=O)c2cccc(OC)c2)s1	PfG6PD inh 63 | PfGluPho conf inactive
CCOc1cccc(CN2CCC(Oc3ccc(C(=O)N4CCCC4)cc3)CC2)c1O	none (no result: PfM18AAP inh, HKDC1 inhibitor)
COc1cc(CNc2ccc3[nH]c(=O)[nH]c3c2)ccc1OCc1ccc(F)cc1	PfG6PD inh 66 | PfGluPho conf inactive
CC(=O)OCC1OC(c2ccccc2)C(OC(C)=O)C(OC(C)=O)C1OC(C)=O (stereo not given)	none
Cc1oc2cc3oc(=O)c(CCC(=O)N(C)CC(=O)O)c(C)c3cc2c1C	none (not shown: Neddyl block)
COc1ccc(NC2=NC(=S)N(c3ccccc3C)C23CCCCC3)cc1	none
CCOc1cc(N2CCOCC2)c(OCC)cc1NC(=O)CSc1n[nH]c(N)n1	none
O=C(Nc1ccc(Oc2ccccc2)cc1)c1csc(COCCO)n1	none (no result: PfG6PD inh, PfM18AAP inh, HKDC1 inhibitor)
Cc1onc(-c2ccccc2)c1C(=O)N/N=C/c1cccs1	PfG6PD inh 62 | PfGluPho conf inactive
N#Cc1c(NC(=O)Cn2nc(C(F)(F)F)c3c2CCCC3)sc2c1CCC2	PfG6PD inh 70 | PfGluPho conf inactive
CC(C)CC(=O)Nc1nnc(S(=O)(=O)N2CCCCCC2)s1	none
O=C(Nc1ccccn1)c1cc2ccccc2cc1O	PfG6PD inh 67 | PfGluPho conf inactive
COc1ccccc1OCCCn1c(C)c(C#N)c2ccccc21	none
Cc1cc(C)c2c(N)c(C(=O)NN)sc2n1	none
O=C(CSc1nnc(COc2ccc(Cl)cc2)o1)N1CCCCC1	none
Cc1ccc(/C=N/NC(=O)CSc2nc3ccccc3s2)o1	none
Cc1ccccc1OCC(=O)N/N=C/c1ccc(Sc2nc3ccccc3s2)o1	PfG6PD inh 123 | PfGluPho conf 59 | Diaph ctr 10uM inactive | Diaphorase 30uM inactive
